Data from ChEMBL document CHEMBL1151798, “Monoacylglycerol lipase regulates 2-arachidonoylglycerol action and arachidonic acid levels” (Bioorg Med Chem Lett, 2008).
The source made the active and inactive calls. No cut-off for these calls is given here.

Experiments:
Mus musculus [1] = test: Modulation of cataleptic behavior in Swiss-Webster mouse assessed as >10 sec latency along with flattened posture at 100 mg/kg, ip by bar test; assay type: functional, organism-based; design: dose 100 mg/kg
Summary of the method: (§1)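 Mice were given an intraperitoneal dose of 10 or 100 mg/kg and scored for catalepsy by bar test. A cannabinoid response was a latency >10 s, plus a qualitatively flattened posture and remaining motionless with eyes open. n=3 mice per treatment group, mean ± S.D.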

Mus musculus [2] = test: Modulation of cataleptic behavior in Swiss-Webster mouse assessed as >10 sec latency along with flattened posture and open eyes at 10 mg/kg, ip by bar test; assay type: functional, organism-based; design: dose 10 mg/kg; summary of the method: as §1
Mus musculus [3] = test: Decrease in Swiss-Webster mouse brain arachidonic acid level at 100 mg/kg, ip; assay type: functional, organism-based; design: dose 100 mg/kg
Summary of the method: (§2)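 Mice received single intraperitoneal doses (10 or 100 mg/kg). Brain levels of 2-AG and arachidonic acid were then measured. Values are mean ± S.D., n=3 mice per treatment group.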

Cannabinoid receptor 1 = Cannabinoid receptor 1 (Mus musculus, UniProt P47746); test: Displacement of [3H]CP-55940 from CB1 receptor in mouse brain; assay type: tissue-based
Mus musculus [4] = test: Decrease in Swiss-Webster mouse brain arachidonic acid level at 10 mg/kg, ip; assay type: functional, organism-based; design: dose 10 mg/kg; summary of the method: as §2
Mus musculus [5] = test: Increase in Swiss-Webster mouse brain 2-arachidonoylglycerol level at 10 mg/kg, ip; assay type: functional, organism-based; design: dose 10 mg/kg; summary of the method: as §2
Mus musculus [6] = test: Increase in Swiss-Webster mouse brain 2-arachidonoylglycerol level at 100 mg/kg, ip; assay type: functional, organism-based; design: dose 100 mg/kg; summary of the method: as §2
[7] = molecular target: T1, Fatty-acid amide hydrolase 1 (Mus musculus, UniProt O08914); test: Inhibition of FAAH-mediated [3H]anandamide hydrolysis in mouse brain; assay type: tissue-based
T1 sequence (O08914 whole entry): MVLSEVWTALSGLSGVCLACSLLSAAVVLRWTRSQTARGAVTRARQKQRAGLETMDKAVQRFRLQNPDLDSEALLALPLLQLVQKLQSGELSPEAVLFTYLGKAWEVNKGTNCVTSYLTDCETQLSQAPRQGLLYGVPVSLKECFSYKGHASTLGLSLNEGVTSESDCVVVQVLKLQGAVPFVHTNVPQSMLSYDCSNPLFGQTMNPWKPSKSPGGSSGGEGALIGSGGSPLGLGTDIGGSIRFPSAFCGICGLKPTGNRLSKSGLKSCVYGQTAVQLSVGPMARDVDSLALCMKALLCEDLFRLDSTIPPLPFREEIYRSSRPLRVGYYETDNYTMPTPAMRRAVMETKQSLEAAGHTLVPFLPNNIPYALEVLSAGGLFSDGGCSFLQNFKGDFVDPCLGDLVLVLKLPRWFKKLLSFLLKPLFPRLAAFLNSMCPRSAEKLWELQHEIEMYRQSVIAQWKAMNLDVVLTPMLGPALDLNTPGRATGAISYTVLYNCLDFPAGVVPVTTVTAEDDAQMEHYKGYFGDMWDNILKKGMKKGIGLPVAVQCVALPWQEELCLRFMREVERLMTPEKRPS

Monoglyceride lipase = molecular target: T2, Monoglyceride lipase (Mus musculus, UniProt O35678); test: Inhibition of MAGL-mediated 2-arachidonoylglycerol hydrolysis in mouse brain; assay type: tissue-based
T2 sequence (O35678 whole entry): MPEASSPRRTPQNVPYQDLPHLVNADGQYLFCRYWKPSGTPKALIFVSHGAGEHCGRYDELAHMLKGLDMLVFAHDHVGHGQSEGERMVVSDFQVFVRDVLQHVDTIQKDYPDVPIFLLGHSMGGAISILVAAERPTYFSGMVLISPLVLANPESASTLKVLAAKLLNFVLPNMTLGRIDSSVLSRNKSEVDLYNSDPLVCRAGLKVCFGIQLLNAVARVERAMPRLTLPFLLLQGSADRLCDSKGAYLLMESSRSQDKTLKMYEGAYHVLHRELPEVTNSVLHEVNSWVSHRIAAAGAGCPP

[8] = molecular target: Cannabinoid receptor 1 (Mus musculus) (UniProt P47746); test: Displacement of [3H]CP-55940 from mouse CB1 receptor expressed in HEK293 cells up to 100,000 nM; assay type: cell-based
[9] = molecular target: Cannabinoid receptor 1 (Mus musculus) (UniProt P47746); test: Displacement of [3H]CP-55940 from CB1 receptor in mouse brain at 100 nM; assay type: tissue-based

Cannabinoid receptor 1, sequence (P47746 whole entry): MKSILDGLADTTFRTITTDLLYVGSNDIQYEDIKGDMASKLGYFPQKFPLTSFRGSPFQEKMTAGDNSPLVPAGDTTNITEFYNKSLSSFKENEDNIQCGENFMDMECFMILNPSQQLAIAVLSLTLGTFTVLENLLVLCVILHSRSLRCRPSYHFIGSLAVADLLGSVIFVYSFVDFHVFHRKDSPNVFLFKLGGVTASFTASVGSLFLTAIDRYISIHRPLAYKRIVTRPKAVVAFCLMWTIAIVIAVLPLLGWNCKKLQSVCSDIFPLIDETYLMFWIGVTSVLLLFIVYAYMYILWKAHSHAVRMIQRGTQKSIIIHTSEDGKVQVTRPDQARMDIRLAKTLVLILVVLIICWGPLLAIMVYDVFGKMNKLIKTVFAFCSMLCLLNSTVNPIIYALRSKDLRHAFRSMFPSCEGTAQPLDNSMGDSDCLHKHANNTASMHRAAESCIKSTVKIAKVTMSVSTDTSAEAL
Cannabinoid receptor 1 (Mus musculus), sequence (P47746 whole entry): as above

| SMILES | Activity (Mus musculus [1]) | Activity (Mus musculus [2]) | Activity (Mus musculus [3]) | IC50 (Cannabinoid receptor 1) [nM] | Activity (Mus musculus [4]) | Activity (Mus musculus [5]) | Activity (Mus musculus [6]) | IC50 [7] [nM] | IC50 (Monoglyceride lipase) [nM] | Activity [8] | Bmax [9] [pmol/mg] |
| --- | --- | --- | --- | --- | --- | --- | --- | --- | --- | --- | --- |
| CCCCCCCCCCCCP(=O)(OCC)Oc1nc(Cl)c(Cl)cc1Cl (stereo not drawn) | inactive | inactive | inactive | 14 | inactive | inactive | inactive | 42 | 0.14 |  |  |
| CCCCCCCCCSP1(=O)OCc2ccccc2O1 (stereo not drawn) |  |  |  |  |  |  |  | 0.15 | 0.31 |  |  |
| CCOP(=O)(OCC)Oc1ccc([N+](=O)[O-])cc1 [PARAOXON] |  |  |  | 1200 |  |  |  | 540 | 2300 |  |  |
| CCCCCCCCCCCCS(=O)(=O)F [DODECANESULFONYL FLUORIDE] | Active | Active | Active |  | Active | Active | Active |  | 200 |  |  |
| CCOP(=O)(OCC)Oc1nc(Cl)c(Cl)cc1Cl |  |  |  |  |  |  |  |  |  | inactive | 0.17 |
| CCCCCCCCCCCCP(=O)(OCC)Oc1ccc(C#N)cc1 (stereo not drawn) | Active | Active | Active | 4 | Active | Active | Active | 12 | 0.07 |  |  |
| CCCCCCCCS(=O)(=O)F | Active | Active | Active |  | Active | Active | Active | 1.9 | 140 |  |  |
| CCCCCCCCCCCCP(=O)(Oc1ccc([N+](=O)[O-])cc1)OC(C)C (stereo not drawn) |  |  |  | 12 |  |  |  | 3 | 0.28 |  |  |
